Experiments:
[1] = target: T1, Kappa-type opioid receptor (Homo sapiens, UniProt P41145); experiment: Displacement of [3H]diprenorphine from human kappa opioid receptor expressed in CHO cells; assay type: cell-based
How it was run: (§1)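 Competitive inhibition of [3H]diprenorphine binding to membranes from CHO cells stably transfected with human κ, rat μ or mouse δ receptor; testing blinded to compound identity and molecular mass; mean of three independent experiments in duplicate.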

[2] = target: Mu-type opioid receptor (Rattus norvegicus, UniProt P33535); experiment: Displacement of [3H]diprenorphine from rat mu opioid receptor expressed in CHO cells; assay type: cell-based; how it was run: as §1
[3] = target: Delta-type opioid receptor (Mus musculus, UniProt P32300); experiment: Displacement of [3H]diprenorphine from mouse delta opioid receptor expressed in CHO cells; assay type: cell-based; how it was run: as §1
[4] = target: T1, Kappa-type opioid receptor; experiment: Agonist activity at human kappa opioid receptor expressed in CHO cells assessed as stimulation of [35S]GTPgammaS binding; assay type: functional, cell-based
How it was run: (§2)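 Potency and efficacy from [35S]GTPγS binding to membranes of CHO cells stably expressing human κ receptor; testing blinded to compound identity and molecular mass.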

[5] = target: T1, Kappa-type opioid receptor; experiment: Agonist activity at human kappa opioid receptor expressed in CHO cells assessed as stimulation of [35S]GTPgammaS binding relative to U50488H; assay type: functional, cell-based; how it was run: as §2
[6] = Selectivity for human kappa opioid receptor over rat mu opioid receptor
[7] = Selectivity for human kappa opioid receptor over mouse delta opioid receptor

Mu-type opioid receptor, sequence (P33535 whole entry): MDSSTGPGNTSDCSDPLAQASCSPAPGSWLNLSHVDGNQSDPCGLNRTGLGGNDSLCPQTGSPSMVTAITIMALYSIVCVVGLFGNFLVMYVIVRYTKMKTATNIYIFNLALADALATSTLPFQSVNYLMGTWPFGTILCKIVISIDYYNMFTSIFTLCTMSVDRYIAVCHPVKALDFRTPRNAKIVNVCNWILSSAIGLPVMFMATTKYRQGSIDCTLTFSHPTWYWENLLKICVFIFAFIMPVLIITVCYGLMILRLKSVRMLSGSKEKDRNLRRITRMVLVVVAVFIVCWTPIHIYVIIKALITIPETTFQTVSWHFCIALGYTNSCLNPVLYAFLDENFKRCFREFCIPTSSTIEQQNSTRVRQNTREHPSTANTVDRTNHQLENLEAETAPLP
T1 sequence (P41145 whole entry): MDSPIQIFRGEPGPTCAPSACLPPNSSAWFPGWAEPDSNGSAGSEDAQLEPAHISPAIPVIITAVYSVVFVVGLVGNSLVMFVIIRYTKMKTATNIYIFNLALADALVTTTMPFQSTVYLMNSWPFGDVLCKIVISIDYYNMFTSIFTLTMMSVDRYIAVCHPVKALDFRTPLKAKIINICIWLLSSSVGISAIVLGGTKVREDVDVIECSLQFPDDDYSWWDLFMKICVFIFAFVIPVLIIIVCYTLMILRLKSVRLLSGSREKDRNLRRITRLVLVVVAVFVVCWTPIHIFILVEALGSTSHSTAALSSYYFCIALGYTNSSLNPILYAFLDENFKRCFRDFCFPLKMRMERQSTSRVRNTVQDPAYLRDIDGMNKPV
Delta-type opioid receptor, sequence (P32300 whole entry): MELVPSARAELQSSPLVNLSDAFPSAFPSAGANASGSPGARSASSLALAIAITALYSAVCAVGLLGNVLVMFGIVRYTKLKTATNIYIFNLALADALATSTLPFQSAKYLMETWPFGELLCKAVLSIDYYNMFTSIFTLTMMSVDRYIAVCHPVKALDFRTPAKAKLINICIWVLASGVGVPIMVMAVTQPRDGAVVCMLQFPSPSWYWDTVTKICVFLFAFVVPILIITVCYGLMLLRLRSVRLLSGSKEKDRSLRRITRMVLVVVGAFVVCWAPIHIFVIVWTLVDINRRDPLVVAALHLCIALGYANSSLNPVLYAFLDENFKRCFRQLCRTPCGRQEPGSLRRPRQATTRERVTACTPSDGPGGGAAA

| SMILES | Ki [1] | Ki [2] | Ki [3] | EC50 [4] | Emax [5] | Ki ([2]; cho) | Ki ([3]; cho) | Selectivity ratio [6] | Selectivity ratio [7] |
| --- | --- | --- | --- | --- | --- | --- | --- | --- | --- |
| CCCCOCO[C@H]1C[C@@H](C(=O)OC)[C@]2(C)CC[C@H]3C(=O)O[C@H](c4ccoc4)C[C@]3(C)[C@H]2C1=O [SALVINORIN B BUTOXYMETHYL ETHER] | 5.3 nM | > 1000 nM | > 1000 nM | 20 nM | 81% |  |  |  |  |
| CCOC(C)O[C@H]1C[C@@H](C(=O)OC)[C@]2(C)CC[C@H]3C(=O)O[C@H](c4ccoc4)C[C@]3(C)[C@H]2C1=O (some centres undefined) [listing 1 of 3 here] |  |  |  |  | 81% |  |  |  |  |
| COC(=O)[C@@H]1C[C@H](OCF)C(=O)[C@H]2[C@@]1(C)CC[C@H]1C(=O)O[C@H](c3ccoc3)C[C@]21C [SALVINORIN B FLUOROMETHYL ETHER] | 50 nM | > 1000 nM | > 1000 nM | 26 nM | 81% |  |  |  |  |
| CCOC(C)O[C@H]1C[C@@H](C(=O)OC)[C@]2(C)CC[C@H]3C(=O)O[C@H](c4ccoc4)C[C@]3(C)[C@H]2C1=O (some centres undefined) [listing 2 of 3 here] |  | > 1000 nM | > 1000 nM |  |  |  |  |  |  |
| COC(=O)[C@@H]1C[C@H](OCSC)C(=O)[C@H]2[C@@]1(C)CC[C@H]1C(=O)O[C@H](c3ccoc3)C[C@]21C [SALVINORIN B METHYLTHIOMETHYL ETHER] | 13 nM | > 1000 nM | > 1000 nM | 31 nM | 81% |  |  |  |  |
| CCO[C@H]1C[C@@H](C(=O)OC)[C@]2(C)CC[C@H]3C(=O)O[C@H](c4ccoc4)C[C@]3(C)[C@H]2C1=O [DEOXY SALVINORIN A] |  |  |  | 18 nM |  |  |  |  |  |
| COC(=O)[C@@H]1C[C@H](OCOCC[Si](C)(C)C)C(=O)[C@H]2[C@@]1(C)CC[C@H]1C(=O)O[C@H](c3ccoc3)C[C@]21C | > 1000 nM | > 1000 nM | > 1000 nM | 1660 nM | 81% |  |  |  |  |
| COC(=O)[C@@H]1C[C@H](OCOCC(F)(F)F)C(=O)[C@H]2[C@@]1(C)CC[C@H]1C(=O)O[C@H](c3ccoc3)C[C@]21C | 31 nM | > 1000 nM | > 1000 nM | 75 nM | 81% |  |  |  |  |
| COCCOCO[C@H]1C[C@@H](C(=O)OC)[C@]2(C)CC[C@H]3C(=O)O[C@H](c4ccoc4)C[C@]3(C)[C@H]2C1=O | 141 nM | > 1000 nM | > 1000 nM | 320 nM | 81% |  |  |  |  |
| CCCOCO[C@H]1C[C@@H](C(=O)OC)[C@]2(C)CC[C@H]3C(=O)O[C@H](c4ccoc4)C[C@]3(C)[C@H]2C1=O [SALVINORIN B PROPOXYMETHYL ETHER] | 2.2 nM | > 1000 nM | > 1000 nM | 5.2 nM | 81% |  |  |  |  |
| COC(=O)[C@@H]1C[C@H](OC2CCCCO2)C(=O)[C@H]2[C@@]1(C)CC[C@H]1C(=O)O[C@H](c3ccoc3)C[C@]21C (some centres undefined) | 4 nM | > 1000 nM | > 1000 nM | 2.8 nM | 81% |  |  |  |  |
| CCOC(C)O[C@H]1C[C@@H](C(=O)OC)[C@]2(C)CC[C@H]3C(=O)O[C@H](c4ccoc4)C[C@]3(C)[C@H]2C1=O (some centres undefined) [listing 3 of 3 here] |  |  |  |  |  | > 1000 nM | > 1000 nM |  |  |
| COC(=O)[C@@H]1C[C@H](OC(C)(C)OC)C(=O)[C@H]2[C@@]1(C)CC[C@H]1C(=O)O[C@H](c3ccoc3)C[C@]21C | 72 nM | > 1000 nM | > 1000 nM | 72 nM | 81% |  |  |  |  |
| COC(=O)[C@@H]1C[C@H](OCOCCF)C(=O)[C@H]2[C@@]1(C)CC[C@H]1C(=O)O[C@H](c3ccoc3)C[C@]21C | 1.9 nM | > 1000 nM | > 1000 nM | 3.8 nM | 81% |  |  | > 500 |  |
| COC(=O)[C@@H]1C[C@H](OCOC(C)C)C(=O)[C@H]2[C@@]1(C)CC[C@H]1C(=O)O[C@H](c3ccoc3)C[C@]21C [SALVINORIN B ISOPROPOXYMETHYL ETHER] | 1.6 nM | > 1000 nM | > 1000 nM | 4.2 nM | 81% |  |  |  |  |
| COC(=O)[C@@H]1C[C@H](OCOCc2ccccc2)C(=O)[C@H]2[C@@]1(C)CC[C@H]1C(=O)O[C@H](c3ccoc3)C[C@]21C [SALVINORIN B BENZYLOXYMETHYL ETHER] | 147 nM | > 1000 nM | > 1000 nM | 274 nM | 81% |  |  |  |  |
| COC(=O)[C@@H]1C[C@H](OCOC(C)(C)C)C(=O)[C@H]2[C@@]1(C)CC[C@H]1C(=O)O[C@H](c3ccoc3)C[C@]21C | 35 nM | > 1000 nM | > 1000 nM | 108 nM | 81% |  |  |  |  |
| CCOCO[C@H]1C[C@@H](C(=O)OC)[C@]2(C)CC[C@H]3C(=O)O[C@H](c4ccoc4)C[C@]3(C)[C@H]2C1=O [SALVINORIN B ETHOXYMETHYL ETHER] | 0.32 nM | > 1000 nM | > 1000 nM | 0.14 nM | 81% |  |  | > 3000 | > 3000 |

— ChEMBL document CHEMBL1143255, “Standard protecting groups create potent and selective kappa opioids: salvinorin B alkoxymethyl ethers” (Bioorg Med Chem, 2008)
